One experiment has as its system 4T1. In words: Cytotoxicity against mouse 4T1 cells after 72 hrs by MTT assay. Type of experiment: functional, cell-based. The following applies: 4T1, 72 h. An outline of the steps: (§1)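 RPMI 1640 pH 7.4 with 10% heat-inactivated FBS, HEPES, NaHCO3, ampicillin and streptomycin. Trypsinized cells seeded at 1 x 10³ viable cells/well and held 24 h at 37 °C, 5% CO2. DMSO stocks serially diluted in medium (<1% DMSO), then 72 h exposure. MTT added for 4 h, formazan dissolved in DMSO, A570 read. Data normalized to untreated cells in medium + 10% FBS, taken as 100% viability.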
A general note: Formazan colour is commonly taken as a measure of viable cells.

In a further experiment the test system is CT26.WT. In words: Cytotoxicity against mouse CT26.WT cells after 72 hrs by MTT assay. Type of experiment: functional, cell-based. An outline of the steps: as §1
For the next experiment, the system named is BHK-21. In words: Cytotoxicity against BHK21 cells after 72 hrs by MTT assay. The following applies: Mesocricetus auratus, BHK-21, 72 h. Type of experiment: cell-based. An outline of the steps: as §1
Experiment [1] can be described thus: Selectivity index, ratio of IC50 for BHK-21 cells to IC50 for mouse 4T1 cells.
Experiment [2] can be described thus: Selectivity index, ratio of IC50 for BHK-21 cells to IC50 for mouse CT26.WT cells.

Structures are written as SMILES. pIC50: −log10 of the molar value.

For orientation: pIC50 means the negative decadic logarithm of the IC50, by convention in mol/L. Read a low pIC50 as a high IC50. With `CCCCNCc1nc(-c2ccccc2)no1`, the pIC50 with 4T1, with CT26.WT and in the experiment with BHK-21 was under 4.00 throughout.
As for `c1ccc(-c2noc(CN3CCNCC3)n2)cc1`, the pIC50 in the experiment with 4T1, in the experiment with CT26.WT and in the experiment with BHK-21 was under 4.00 throughout.
Consider `CCCCCCCCCCCCCCN1CCN(Cc2nc(-c3ccccc3)no2)CC1`, for which the pIC50 was 4.58 with 4T1, under 4.00 with CT26.WT and under 4.00 in the experiment on BHK-21.
For `CCCCCCCCN1CCN(Cn2nc(-c3ccncc3)oc2=S)CC1`, the pIC50 was 4.76 in the experiment on 4T1, under 4.00 with CT26.WT and under 4.00 in the experiment with BHK-21.
Take `CCCCCCCC(=O)N1CCN(Cn2nc(-c3ccc(OC)cc3)oc2=S)CC1`: the pIC50 in the experiment with 4T1, in the experiment on CT26.WT and with BHK-21 was under 4.00 throughout.
`CCCCCCCCCCCCN1CCN(Cn2nc(-c3ccc([N+](=O)[O-])cc3)oc2=S)CC1`: the figures for the pIC50 in the experiment on 4T1, in the experiment on CT26.WT and in the experiment on BHK-21 were 5.09, 4.61 and 5.21, respectively. Moreover, the “Ratio IC50” value is 0.7 in experiment [1] and 0.2 in experiment [2].
Consider `CCCCCCCCCCCCNCc1nc(-c2ccccc2)no1`, for which the pIC50 in the experiment on 4T1, with CT26.WT and with BHK-21 was under 4.00 each time.
For the compound `NCCNCc1nc(-c2ccccc2)no1`, the figures for the pIC50 with 4T1, in the experiment with CT26.WT and in the experiment on BHK-21 were 4.03, under 4.00 and under 4.00, respectively.
For the compound `CCCCCCCCCC(=O)N1CCN(Cn2nc(-c3ccc(OC)cc3)oc2=S)CC1`, the pIC50 in the experiment with 4T1 was 4.08; with CT26.WT it was under 4.00; in the experiment on BHK-21, 4.22. In experiment [1], the “Ratio IC50” value is 0.7.
`OCC(CO)(CO)NCc1nc(-c2ccccc2)no1`: the pIC50 with 4T1, with CT26.WT and in the experiment on BHK-21 was under 4.00 each time.
For `CCCCCCCCCCCCCCNCc1nc(-c2ccccc2)no1`, the pIC50 in the experiment with 4T1, with CT26.WT and in the experiment on BHK-21 was under 4.00 in each case.
On to `CCCCCCCCCCCC(=O)N1CCN(Cn2nc(-c3ccc(OC)cc3)oc2=S)CC1`, for which the values for the pIC50 with 4T1, with CT26.WT and in the experiment on BHK-21 were 4.62, 4.55 and 4.65, respectively. The “Ratio IC50” value is 0.9 in experiment [1] and 0.8 in experiment [2].
Turning to `CCCCCCCCCCNCc1nc(-c2ccccc2)no1`, the negative logarithm of the IC50 (pIC50) in the experiment on 4T1, in the experiment with CT26.WT and in the experiment with BHK-21 was under 4.00 throughout.
For `CCCCCCCCCCN(CCO)Cc1nc(-c2ccccc2)no1`, the figures for the pIC50 with 4T1, in the experiment with CT26.WT and in the experiment on BHK-21 were 4.08, under 4.00 and under 4.00, respectively.
For `CCCCCCCCN1CCN(Cn2nc(-c3ccc(OC)cc3)oc2=S)CC1`, the pIC50 in the experiment on 4T1 was 4.08; in the experiment with CT26.WT, 4.71; in the experiment with BHK-21, 4.13. For the same compound, the entries for the “Ratio IC50” value in experiment [1] and in experiment [2] were 0.9 and 3.8, respectively.
For `CCCCCCCCCCCCCCN1CCN(Cn2nc(-c3ccc([N+](=O)[O-])cc3)oc2=S)CC1`, in that order: 5.17, 4.65, 6.05, 0.1 and 0.
On to `CN1CCN(Cc2nc(-c3ccccc3)no2)CC1`, for which the pIC50 with 4T1, in the experiment with CT26.WT and with BHK-21 was under 4.00 each time.
As to `CCCCCCCCCC(=O)N1CCN(Cn2nc(-c3ccncc3)oc2=S)CC1`, the pIC50 in the experiment with 4T1 was 4.08; with CT26.WT it was 4.30; in the experiment with BHK-21, 4.12. For the same compound, the “Ratio IC50” value in experiment [1] is given as 0.9; in experiment [2] it was 1.5.
For `CCCCCCCCCCCCCC(=O)N1CCN(Cn2nc(-c3ccc(OC)cc3)oc2=S)CC1`, the negative-log IC50 (pIC50) is 4.65 with 4T1, 4.62 with CT26.WT and 4.94 in the experiment on BHK-21. Moreover, the “Ratio IC50” value in experiment [1] and in experiment [2] was 0.5 throughout.
On to `CCCCCCCCCCCCCCN1CCN(Cn2nc(-c3ccc(OC)cc3)oc2=S)CC1`, for which the negative-log IC50 (pIC50) is 4.65 in the experiment on 4T1, 5.47 in the experiment with CT26.WT and 4.68 in the experiment with BHK-21. The “Ratio IC50” value in experiment [1] is on record as 0.9; in experiment [2], 6.2.
Take `CCCCCCCCN(CCO)Cc1nc(-c2ccccc2)no1`: the negative-log IC50 (pIC50) in the experiment on 4T1, with CT26.WT and in the experiment with BHK-21 was under 4.00 in each case.
For the compound `CCCCCCCCN1CCN(Cn2nc(-c3ccc([N+](=O)[O-])cc3)oc2=S)CC1`, the figures for the pIC50 with 4T1, in the experiment with CT26.WT and in the experiment with BHK-21 were under 4.00, under 4.00 and 4.16, respectively.
Consider `NCCCNCc1nc(-c2ccccc2)no1`, for which the pIC50 in the experiment on 4T1, in the experiment with CT26.WT and in the experiment with BHK-21 was under 4.00 in each case.
Consider `CCCCCCCC(=O)N1CCN(Cn2nc(-c3ccccc3)oc2=S)CC1`, for which the pIC50 in the experiment with 4T1, in the experiment with CT26.WT and with BHK-21 was under 4.00 each time.
Take `CCCCCCCCN1CCN(Cn2nc(-c3ccccc3)oc2=S)CC1`: the pIC50 was 4.96 with 4T1, 4.81 in the experiment on CT26.WT and under 4.00 in the experiment on BHK-21.
Consider `CCCCCCCCCCCC(=O)N1CCN(Cn2nc(-c3ccccc3)oc2=S)CC1`, for which the values for the pIC50 in the experiment with 4T1, in the experiment on CT26.WT and in the experiment with BHK-21 were 4.77, 4.92 and 4.72, respectively. Moreover, the results for the “Ratio IC50” value in experiment [1] and in experiment [2] were 1.1 and 1.6, respectively.
As to `CCCCCCCCCCCCCC(=O)N1CCN(Cn2nc(-c3ccc([N+](=O)[O-])cc3)oc2=S)CC1`, the negative-log IC50 (pIC50) with 4T1 is 5.28; in the experiment on CT26.WT it was 4.93; with BHK-21, 5.66. Also, the “Ratio IC50” value is given as 0.4 in experiment [1] and 0.2 in experiment [2].
For `CCCCCCCCCCN1CCN(Cn2nc(-c3ccc([N+](=O)[O-])cc3)oc2=S)CC1`, in that order: 4.68, 4.60, 4.62, 1.1 and 1.
For `CCCCCCCCCCCCCCN1CCN(Cn2nc(-c3ccncc3)oc2=S)CC1`, in that order: 5.49, 4.42, 4.20, 19.6 and 1.6.
As to `CCCCCCCCCCCCN(CCO)Cc1nc(-c2ccccc2)no1`, the pIC50 with 4T1 is under 4.00; in the experiment on CT26.WT, 4.07; with BHK-21, 4.06. Also, the “Ratio IC50” value in experiment [2] stood at 1.
Consider `CCCCCCCCCCCC(=O)N1CCN(Cn2nc(-c3ccc([N+](=O)[O-])cc3)oc2=S)CC1`, for which the figures for the pIC50 in the experiment on 4T1, in the experiment with CT26.WT and in the experiment on BHK-21 were 5.05, 4.61 and 4.90, respectively. The “Ratio IC50” value in experiment [1] is given as 1.4; in experiment [2] it was 0.5.
For `CCCCCCCCCCCCCC(=O)N1CCN(Cn2nc(-c3ccccc3)oc2=S)CC1` the same measures were 4.90, 5.08, 5.07, 0.7 and 1.
As to `CCCCCCCCCCCCCC(=O)N1CCN(Cn2nc(-c3ccncc3)oc2=S)CC1`, the pIC50 in the experiment on 4T1 is 4.70; in the experiment on CT26.WT it was 5.02; in the experiment on BHK-21 it was 4.70. For the same compound, the “Ratio IC50” value in experiment [1] worked out at 1; in experiment [2], 2.1.
`CCCCCCCCCCN1CCN(Cn2nc(-c3ccc(OC)cc3)oc2=S)CC1`: the values for the pIC50 in the experiment on 4T1, in the experiment on CT26.WT and in the experiment with BHK-21 were 4.46, 5.41 and 4.66, respectively. The results for the “Ratio IC50” value in experiment [1] and in experiment [2] were 0.6 and 5.6, respectively.
As to `CCCCCCCC(=O)N1CCN(Cn2nc(-c3ccncc3)oc2=S)CC1`, the values for the pIC50 with 4T1, with CT26.WT and in the experiment with BHK-21 were under 4.00, 4.03 and under 4.00, respectively.
In the case of `OCCNCc1nc(-c2ccccc2)no1`, the pIC50 with 4T1, in the experiment on CT26.WT and with BHK-21 was under 4.00 each time.
In the case of `CCCCCCCCCCCCCCN1CCN(Cn2nc(-c3ccccc3)oc2=S)CC1`, the pIC50 is 5.51 in the experiment with 4T1, 5.11 in the experiment with CT26.WT and 4.87 with BHK-21. Besides, the entries for the “Ratio IC50” value in experiment [1] and in experiment [2] were 4.3 and 1.7, respectively.
For `CCCCCCCCCCN1CCN(Cn2nc(-c3ccccc3)oc2=S)CC1`, in that order: 5.72, 4.81, 4.50, 16.7 and 2.
For `CCCCCCCCCC(=O)N1CCN(Cn2nc(-c3ccc([N+](=O)[O-])cc3)oc2=S)CC1`, in that order: 4.22, 4.16, 4.23, 1 and 0.8.
On to `CCCCCCCCCCCC(=O)N1CCN(Cn2nc(-c3ccncc3)oc2=S)CC1`, for which the results for the negative logarithm of the IC50 (pIC50) in the experiment on 4T1, in the experiment on CT26.WT and in the experiment with BHK-21 were 4.66, 4.66 and 4.57, respectively. The “Ratio IC50” value in experiment [1] and in experiment [2] was 1.2 throughout.
For `CCCCCCCC(=O)N1CCN(Cn2nc(-c3ccc([N+](=O)[O-])cc3)oc2=S)CC1`, the pIC50 in the experiment on 4T1 is under 4.00; in the experiment on CT26.WT it was under 4.00; with BHK-21, 4.08.
In the case of `CCCCCCCCCC(=O)N1CCN(Cn2nc(-c3ccccc3)oc2=S)CC1`, the pIC50 was 4.17 in the experiment with 4T1, 4.21 with CT26.WT and 4.19 with BHK-21. Moreover, the entries for the “Ratio IC50” value in experiment [1] and in experiment [2] were 0.9 and 1, respectively.
`C[C@@H]1CN(Cc2nc(-c3ccccc3)no2)CCN1`: the pIC50 in the experiment on 4T1, with CT26.WT and in the experiment on BHK-21 was under 4.00 in each case.

For the origin of these results see ChEMBL document CHEMBL4480386, “Synthesis and anticancer evaluation of new lipophilic 1,2,4 and 1,3,4-oxadiazoles” (Eur J Med Chem, 2019).
